Published values pooled from the literature.

SMILES | tested on | assay | system | conditions | endpoint | result
N=c1c2c(-c3ccccc3)c(-c3ccccc3)n(Cc3ccccc3)c2ncn1[C@H]1CC[C@H](O)CC1 |  |  | male cynomolgus monkey, plasma | oral, 1 mg/kg, single dose | AUC(0-inf) | 27800 ng·h/mL
CN1CCCCC1Cn1cc(C(=O)c2cc([N+](=O)[O-])ccc2I)c2ccccc21 (racemic) |  |  | mouse, plasma | intravenous, 25 mg/kg | MRT | 54.7 min
COC(=O)[C@@H]1[C@@H](c2ccccc2)[C@]2(c3ccc(OC)cc3)Oc3cc(OC)cc(OC)c3[C@@]23N=C(C)N[C@@]13O | HepG2 | cell growth or viability, MTT |  | 48 h | CC50 | 0.0105 µM
Cc1cc(C)nc(Nc2ncc(C(=O)NCCc3c(C)[nH]c4ccccc34)cn2)c1 |  | metabolic stability | male human, hepatocytes | 1 µM | half-life | 41 min
O=C(c1ccc(-n2sc3ncccc3c2=O)cc1)N1CCOCC1 |  | metabolic stability | human, liver microsomes |  | half-life | > 120 min
O=C1[O][Pt]2([NH][C@@H]3CCCC[C@H]3[NH]2)[O]C1=O (relative stereo) |  |  | cynomolgus monkey, plasma | intravenous, 2 mg/kg | AUC(0-t) | 9170 ng·h/mL
CCCCCCCCCCOc1cc2c(O)c(C(=O)OCC)cnc2cc1OCC | HepG2 | cell growth or viability |  | 72 h | IC50 | > 100 µM
CCC1(c2ccccc2)C(=O)NC(=O)NC1=O | HepG2 | cell growth or viability, ATP luminescence |  |  | CC50 | > 1000 µM
